Values after ≈ are worked out from the molar mass of the structure shown.
Key:
Cytochrome P450 1A2 = Cytochrome P450 1A2 (Homo sapiens, UniProt P05177); assay: Time dependent inhibition of CYP1A2 in human liver microsomes at 100 uM; assay type: ADME
In short: (§1)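 Time-dependent inhibition assessed in pooled human liver microsomes with probe substrates, test compound at 100 μM.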

Rattus norvegicus [1] = assay: Inhibition of LPS induced TNFalpha secretion in Sprague-Dawley rat assessed as decrease in TNFalpha level in serum at 30 mg/kg, po pretreated for 1 hr followed by LPS challenge measured after 1.5 hrs relative to control; assay type: functional
In short: (§2)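 Male Sprague-Dawley rats, 6-8 weeks old, n = 6-9 per group. Test article was given orally at 0.3, 1, 3 or 30 mg/kg as a solution or suspension in 0.5% methylcellulose and 2% Tween 80 in water; controls received vehicle alone. Ultrapure LPS (0.01 mg/kg) was given iv 1 h later. Blood was drawn 1.5 h after challenge, and serum TNF was measured by MSD.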

Canis familiaris = assay: Plasma clearance in Beagle dog at 1 mg/kg, iv administered as single dose; assay type: ADME, organism-based, Canis lupus familiaris; conditions: in vivo
[2] = biological target: Casein kinase I isoform gamma-1 (Homo sapiens) (UniProt Q9HCP0); assay: Inhibition of recombinant human full length GST-tagged CK1gamma1 expressed in baculovirus at 200 nM
Casein kinase I isoform gamma-1 (Homo sapiens), sequence (Q9HCP0 whole entry, looked up, canonical isoform): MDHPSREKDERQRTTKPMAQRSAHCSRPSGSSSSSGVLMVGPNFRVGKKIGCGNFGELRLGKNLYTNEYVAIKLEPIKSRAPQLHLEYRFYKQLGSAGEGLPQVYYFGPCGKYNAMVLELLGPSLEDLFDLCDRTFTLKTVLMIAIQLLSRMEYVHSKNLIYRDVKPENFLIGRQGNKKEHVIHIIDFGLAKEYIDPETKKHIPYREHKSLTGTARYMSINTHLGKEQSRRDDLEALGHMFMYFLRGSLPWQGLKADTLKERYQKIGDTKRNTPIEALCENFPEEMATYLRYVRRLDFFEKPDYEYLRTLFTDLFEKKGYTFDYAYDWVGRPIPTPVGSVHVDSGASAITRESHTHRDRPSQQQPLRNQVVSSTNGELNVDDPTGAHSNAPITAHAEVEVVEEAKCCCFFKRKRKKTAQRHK

[3] = Fraction unbound in rat plasma; assay type: ADME, cell-free
In short: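 Fraction unbound in plasma measured by equilibrium dialysis.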

[4] = Half life in Beagle dog at 5 mg/kg, po administered as single dose; assay type: ADME, organism-based, Canis lupus familiaris; conditions: in vivo
[5] = biological target: Phosphatidylinositol 5-phosphate 4-kinase type-2 gamma (Homo sapiens) (UniProt Q8TBX8); assay: Inhibition of PIPK2C in human THP1 cell lysate at 200 nM
Phosphatidylinositol 5-phosphate 4-kinase type-2 gamma (Homo sapiens), sequence (Q8TBX8 whole entry): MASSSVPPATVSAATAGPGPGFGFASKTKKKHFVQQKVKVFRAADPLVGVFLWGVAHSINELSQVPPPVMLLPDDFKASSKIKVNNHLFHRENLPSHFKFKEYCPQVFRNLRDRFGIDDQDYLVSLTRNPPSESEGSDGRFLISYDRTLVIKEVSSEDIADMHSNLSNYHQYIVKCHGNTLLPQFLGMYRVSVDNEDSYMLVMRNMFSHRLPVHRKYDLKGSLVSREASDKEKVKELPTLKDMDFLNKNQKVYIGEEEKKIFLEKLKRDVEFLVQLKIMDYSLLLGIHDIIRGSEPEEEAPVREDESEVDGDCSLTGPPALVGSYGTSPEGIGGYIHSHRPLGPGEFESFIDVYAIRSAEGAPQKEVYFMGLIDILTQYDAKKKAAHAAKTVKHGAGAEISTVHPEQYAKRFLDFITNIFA

[6] = biological target: Interleukin-1 receptor-associated kinase 3 (Homo sapiens) (UniProt Q9Y616); assay: Inhibition of IRAK3 in human THP1 cell lysate at 200 nM
Interleukin-1 receptor-associated kinase 3 (Homo sapiens), sequence (Q9Y616 whole entry): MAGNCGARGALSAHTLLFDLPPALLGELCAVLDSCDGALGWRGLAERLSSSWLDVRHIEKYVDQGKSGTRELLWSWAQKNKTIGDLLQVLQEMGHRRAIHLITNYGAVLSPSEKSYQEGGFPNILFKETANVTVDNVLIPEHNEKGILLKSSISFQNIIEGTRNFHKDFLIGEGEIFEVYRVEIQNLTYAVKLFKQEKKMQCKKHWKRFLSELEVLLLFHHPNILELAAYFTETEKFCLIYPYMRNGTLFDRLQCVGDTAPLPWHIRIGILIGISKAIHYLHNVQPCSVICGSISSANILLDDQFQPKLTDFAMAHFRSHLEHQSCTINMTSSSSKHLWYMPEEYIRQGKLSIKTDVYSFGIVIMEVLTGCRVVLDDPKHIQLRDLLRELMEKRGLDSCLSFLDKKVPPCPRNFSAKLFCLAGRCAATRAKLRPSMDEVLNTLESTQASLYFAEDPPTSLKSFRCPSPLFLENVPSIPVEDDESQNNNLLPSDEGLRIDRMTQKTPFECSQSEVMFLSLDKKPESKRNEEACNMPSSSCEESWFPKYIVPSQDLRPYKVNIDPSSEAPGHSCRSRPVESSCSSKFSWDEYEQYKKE

[7] = Solubility of compound in water at pH 8.1; assay type: physicochemical
In short: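 Solubility of crystalline material measured in phosphate-buffered saline pH 6.7, unbuffered water pH 8.1 and simulated fasted-state intestinal fluid pH 6.5, reported in μg/mL.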

CYP2C9 = CYP2C9 (Homo sapiens, UniProt P11712); assay: Inhibition of CYP2C9 in human liver microsomes at 3 uM; assay type: ADME
CYP2C9, sequence (P11712 whole entry): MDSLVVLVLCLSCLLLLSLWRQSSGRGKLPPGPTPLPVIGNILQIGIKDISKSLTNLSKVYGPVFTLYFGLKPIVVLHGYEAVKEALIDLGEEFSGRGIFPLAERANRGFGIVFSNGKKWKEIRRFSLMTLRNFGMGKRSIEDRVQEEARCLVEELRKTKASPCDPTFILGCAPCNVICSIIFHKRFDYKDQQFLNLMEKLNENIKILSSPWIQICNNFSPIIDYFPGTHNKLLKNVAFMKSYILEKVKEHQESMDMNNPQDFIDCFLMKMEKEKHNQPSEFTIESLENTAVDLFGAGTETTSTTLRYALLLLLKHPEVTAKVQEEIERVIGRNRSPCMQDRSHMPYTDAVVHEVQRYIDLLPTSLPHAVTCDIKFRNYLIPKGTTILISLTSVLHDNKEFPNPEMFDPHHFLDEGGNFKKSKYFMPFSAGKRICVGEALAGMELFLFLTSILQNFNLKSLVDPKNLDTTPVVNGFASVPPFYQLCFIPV

Plasma [8] = assay: Free plasma concentration in Sprague-Dawley rat LPS model at 1 mg/kg, po after 2.5 hrs; assay type: ADME, organism-based; conditions: in vivo
In short: (§3)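 Male Sprague−Dawley rats, 6−8 weeks old, n = 6−9 per group. Dosed orally at 0.3, 1, 3 or 30 mg/kg in 0.5% methylcellulose/2% Tween 80 in water. Ultrapure LPS 0.01 mg/kg iv given 1 h after dosing. Plasma exposure taken 2.5 h after oral dosing and reported as free concentration using fraction unbound in rat plasma.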

Rattus norvegicus [9] = assay: Inhibition of LPS induced TNFalpha secretion in po dosed Sprague-Dawley rat assessed as decrease in TNFalpha level in serum pretreated for 1 hr followed by LPS challenge measured after 1.5 hrs relative to control; assay type: functional, organism-based; in short: as §2
[10] = biological target: Vascular endothelial growth factor receptor 2 (Homo sapiens, UniProt P35968); assay: Inhibition of human recombinant VEGFR2 using CAGAGAIETDKEYYTVKD as substrate after 60 mins by Lance method
Cytochrome P450 2C19 = Cytochrome P450 2C19 (Homo sapiens, UniProt P33261); assay: Time dependent inhibition of CYP2C19 in human liver microsomes at 100 uM; assay type: ADME; in short: as §1
Cytochrome P450 2C19, sequence (P33261 whole entry): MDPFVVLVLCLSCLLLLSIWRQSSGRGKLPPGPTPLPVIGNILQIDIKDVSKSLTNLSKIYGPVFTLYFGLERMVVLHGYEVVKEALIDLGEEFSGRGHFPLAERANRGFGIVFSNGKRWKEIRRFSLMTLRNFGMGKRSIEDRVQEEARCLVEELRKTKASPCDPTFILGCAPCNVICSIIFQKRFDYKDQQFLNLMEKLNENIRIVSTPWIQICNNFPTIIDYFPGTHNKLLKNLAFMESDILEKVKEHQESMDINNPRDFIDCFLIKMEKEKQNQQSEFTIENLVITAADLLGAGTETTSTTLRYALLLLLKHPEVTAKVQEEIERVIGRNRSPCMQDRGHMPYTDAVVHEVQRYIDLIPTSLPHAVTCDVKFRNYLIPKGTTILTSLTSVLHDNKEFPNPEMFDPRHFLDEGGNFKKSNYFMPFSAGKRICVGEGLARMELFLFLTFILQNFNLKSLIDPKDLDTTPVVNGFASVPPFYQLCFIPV

[11] = Half life in Wistar Han rat at 5 mg/kg, po administered as single dose; assay type: ADME, organism-based; conditions: in vivo
[12] = Volume of distribution at steady state in cynomolgus monkey at 1 mg/kg, iv administered as single dose; assay type: ADME, organism-based, Macaca fascicularis; conditions: in vivo, read-out: Vdss
In short: (§4)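 Single-dose pharmacokinetic study in male animals, with iv and separate oral administration. Steady-state volume of distribution was derived from plasma concentrations after the iv dose.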

[13] = Volume of distribution at steady state in Beagle dog at 1 mg/kg, iv administered as single dose; assay type: ADME, organism-based, Canis lupus familiaris; conditions: in vivo, read-out: Vdss; in short: as §4
Rattus norvegicus [14] = assay: Inhibition of LPS induced TNFalpha secretion in Sprague-Dawley rat assessed as decrease in TNFalpha level in serum at 3 mg/kg, po pretreated for 1 hr followed by LPS challenge measured after 1.5 hrs relative to control; assay type: functional; in short: as §2
[15] = Oral bioavailability in Beagle dog at 5 mg/kg administered as single dose; assay type: ADME, organism-based, Canis lupus familiaris; conditions: in vivo
[16] = Apparent intrinsic clearance in human liver microsomes; assay type: ADME, microsome; conditions: read-out: CLH(app)
Plasma [17] = assay: Free plasma concentration in Sprague-Dawley rat LPS model at 0.3 mg/kg, po after 2.5 hrs; assay type: ADME, organism-based; conditions: in vivo; in short: as §3
Cytochrome P450 2C8 = Cytochrome P450 2C8 (Homo sapiens, UniProt P10632); assay: Time dependent inhibition of CYP2C8 in human liver microsomes at 100 uM; assay type: ADME; in short: as §1
Cytochrome P450 2C8, sequence (P10632 whole entry): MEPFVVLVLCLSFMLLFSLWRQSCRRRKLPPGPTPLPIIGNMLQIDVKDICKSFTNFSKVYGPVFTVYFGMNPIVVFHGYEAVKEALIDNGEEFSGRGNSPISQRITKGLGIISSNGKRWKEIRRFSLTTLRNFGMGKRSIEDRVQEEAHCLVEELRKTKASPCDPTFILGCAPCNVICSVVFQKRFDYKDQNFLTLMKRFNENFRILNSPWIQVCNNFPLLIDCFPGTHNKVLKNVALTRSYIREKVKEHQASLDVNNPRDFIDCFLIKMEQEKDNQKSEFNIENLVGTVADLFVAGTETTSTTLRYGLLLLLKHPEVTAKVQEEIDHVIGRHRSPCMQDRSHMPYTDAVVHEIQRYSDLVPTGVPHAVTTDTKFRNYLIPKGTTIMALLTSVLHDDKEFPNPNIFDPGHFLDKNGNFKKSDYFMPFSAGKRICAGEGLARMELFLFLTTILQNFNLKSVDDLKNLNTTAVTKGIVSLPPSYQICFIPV

[18] = Half life in cynomolgus monkey at 1 mg/kg, iv administered as single dose; assay type: ADME, organism-based, Macaca fascicularis; conditions: in vivo
[19] = Oral bioavailability in Wistar Han rat at 5 mg/kg administered as single dose; assay type: ADME, organism-based; conditions: in vivo
CYP3A4 = CYP3A4 (Homo sapiens, UniProt P08684); assay: Inhibition of CYP3A4 in human liver microsomes at 3 uM; assay type: ADME
CYP3A4, sequence (P08684 whole entry): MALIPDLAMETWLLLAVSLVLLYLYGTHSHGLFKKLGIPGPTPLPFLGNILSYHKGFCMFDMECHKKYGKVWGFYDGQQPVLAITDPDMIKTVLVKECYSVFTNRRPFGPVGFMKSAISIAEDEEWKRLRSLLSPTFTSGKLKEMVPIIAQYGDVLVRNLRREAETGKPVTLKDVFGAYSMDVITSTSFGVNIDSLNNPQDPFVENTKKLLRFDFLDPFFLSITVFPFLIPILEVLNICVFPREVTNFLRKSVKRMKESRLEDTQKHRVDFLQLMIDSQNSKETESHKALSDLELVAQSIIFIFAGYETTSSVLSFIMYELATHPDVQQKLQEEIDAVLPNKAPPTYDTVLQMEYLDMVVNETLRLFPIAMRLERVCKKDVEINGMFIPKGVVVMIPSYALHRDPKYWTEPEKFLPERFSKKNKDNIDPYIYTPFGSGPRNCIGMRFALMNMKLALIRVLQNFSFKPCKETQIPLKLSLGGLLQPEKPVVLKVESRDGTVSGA

[20] = Volume of distribution at steady state in Wistar Han rat at 1 mg/kg, iv administered as single dose; assay type: ADME, organism-based; conditions: in vivo, read-out: Vdss; in short: as §4
[21] = biological target: T1, Interleukin-1 receptor-associated kinase 4 (Homo sapiens) (UniProt Q9NWZ3); assay: Inhibition of IRAK4 in human THP1 cell lysate at 200 nM
T1 sequence (whole entry): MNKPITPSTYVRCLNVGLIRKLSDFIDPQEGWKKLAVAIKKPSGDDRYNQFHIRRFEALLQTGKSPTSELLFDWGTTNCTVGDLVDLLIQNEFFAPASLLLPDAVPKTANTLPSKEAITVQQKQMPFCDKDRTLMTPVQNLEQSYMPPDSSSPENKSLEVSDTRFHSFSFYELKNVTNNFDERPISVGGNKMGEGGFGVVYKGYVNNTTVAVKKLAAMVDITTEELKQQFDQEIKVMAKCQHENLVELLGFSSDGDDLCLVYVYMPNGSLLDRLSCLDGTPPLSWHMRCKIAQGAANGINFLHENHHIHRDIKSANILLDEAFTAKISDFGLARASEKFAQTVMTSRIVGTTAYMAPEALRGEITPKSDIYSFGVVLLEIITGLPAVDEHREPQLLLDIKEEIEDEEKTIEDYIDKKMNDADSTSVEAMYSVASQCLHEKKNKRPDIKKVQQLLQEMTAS

hERG (KCNH2) = hERG (KCNH2) (Homo sapiens, UniProt Q12809); assay: Inhibition of human ERG at 100 uM by voltage clamp assay
hERG (KCNH2), sequence (Q12809 whole entry): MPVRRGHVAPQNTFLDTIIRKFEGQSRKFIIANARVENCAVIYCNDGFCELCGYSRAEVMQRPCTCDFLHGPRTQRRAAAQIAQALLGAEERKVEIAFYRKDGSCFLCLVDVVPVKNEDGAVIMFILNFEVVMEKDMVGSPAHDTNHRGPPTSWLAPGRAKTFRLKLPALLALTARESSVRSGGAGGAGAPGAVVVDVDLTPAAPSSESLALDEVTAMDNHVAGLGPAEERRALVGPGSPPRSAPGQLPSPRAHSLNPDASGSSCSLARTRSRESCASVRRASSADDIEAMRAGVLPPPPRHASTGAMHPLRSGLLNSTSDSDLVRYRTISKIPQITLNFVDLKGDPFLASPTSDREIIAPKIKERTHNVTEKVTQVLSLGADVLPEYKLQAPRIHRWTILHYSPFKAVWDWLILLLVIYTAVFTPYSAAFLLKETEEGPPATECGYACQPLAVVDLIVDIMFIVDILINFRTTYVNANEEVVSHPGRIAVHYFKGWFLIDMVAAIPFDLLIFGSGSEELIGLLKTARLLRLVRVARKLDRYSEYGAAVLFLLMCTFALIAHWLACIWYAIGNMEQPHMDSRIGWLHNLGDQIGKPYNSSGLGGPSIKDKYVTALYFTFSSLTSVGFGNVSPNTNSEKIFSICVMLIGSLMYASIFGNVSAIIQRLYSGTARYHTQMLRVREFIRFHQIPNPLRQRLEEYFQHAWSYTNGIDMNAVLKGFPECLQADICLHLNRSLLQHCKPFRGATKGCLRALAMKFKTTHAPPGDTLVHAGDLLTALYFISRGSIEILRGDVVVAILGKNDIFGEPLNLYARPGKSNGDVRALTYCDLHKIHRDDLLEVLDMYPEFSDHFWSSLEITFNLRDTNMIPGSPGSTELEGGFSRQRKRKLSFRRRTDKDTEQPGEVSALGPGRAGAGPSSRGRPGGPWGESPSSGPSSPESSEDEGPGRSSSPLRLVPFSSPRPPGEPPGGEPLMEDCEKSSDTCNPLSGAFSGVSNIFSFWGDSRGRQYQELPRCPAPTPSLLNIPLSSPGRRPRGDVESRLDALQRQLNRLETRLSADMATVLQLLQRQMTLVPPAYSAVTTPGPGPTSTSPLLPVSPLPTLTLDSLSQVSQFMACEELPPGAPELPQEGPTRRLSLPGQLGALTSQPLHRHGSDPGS
In short: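 hERG current measured by voltage clamp, test compound at 100 μM; percent current inhibition.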

CYP2C8 = CYP2C8 (Homo sapiens, UniProt P10632); assay: Inhibition of CYP2C8 in human liver microsomes at 3 uM; assay type: ADME
CYP2C8, sequence (P10632 whole entry): as the sequence (P10632 whole entry) above

Cytochrome P450 2D6 = Cytochrome P450 2D6 (Homo sapiens, UniProt P10635); assay: Time dependent inhibition of CYP2D6 in human liver microsomes at 100 uM; assay type: ADME
In short: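 Pooled human liver microsomes with CYP probe substrates. Time-dependent inhibition was assessed across CYP1A2, 2B6, 2C8, 2C9, 2C19 and 2D6, with test compound at 100 μM.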

CC[C@@H]1[C@H](F)C(=O)N[C@@H]1COc1nccc2cc(C(N)=O)c(OC)cc12 [ZIMLOVISERTIB]
TDI (Cytochrome P450 1A2): Not Active
inhibition in vivo at 30 mg/kg (Rattus norvegicus [1]): 87%
clearance (Canis familiaris): 10 mL/min/kg
inhibition [2]: > 70%
fraction unbound [3]: 0.3
half-life [4]: 4 h
inhibition [5]: > 50%
inhibition [6]: > 50%
solubility [7]: 65 µg/mL (≈ 180 µM)
inhibition at 3 µM (CYP2C9): < 5%
Cp(f) (Plasma [8]): 7.7 nM
inhibition (Rattus norvegicus [9]): Dose-dependent effect
IC50 [10]: 5.33 µM
TDI (Cytochrome P450 2C19): Not Active
half-life [11]: 1.4 to 2.1 h
Vd [12]: 0.95 L/kg
Vd [13]: 0.77 L/kg
inhibition in vivo at 3 mg/kg (Rattus norvegicus [14]): 60%
bioavailability [15]: 41%
microsomal CLint [16]: 25 µL/min/mg
Cp(f) (Plasma [17]): 2.1 nM
TDI (Cytochrome P450 2C8): Not Active
half-life [18]: 1.7 h
bioavailability [19]: 34 to 50%
inhibition at 3 µM (CYP3A4): < 5%
Vd [20]: 1.8 L/kg
inhibition [21]: > 50%
inhibition at 100 µM (hERG (KCNH2)): 25%
inhibition at 3 µM (CYP2C8): < 5%
TDI (Cytochrome P450 2D6): Not Active
